ChEMBL document CHEMBL1275252, “First survey of metallo-beta-lactamases in clinical isolates of Pseudomonas aeruginosa in a German university hospital” (2010)

What was measured:
Assay type in all cases: functional
Pseudomonas aeruginosa [1] = assay: Antimicrobial activity against metallo-beta-lactamase-negative Pseudomonas aeruginosa isolate PA460
Pseudomonas aeruginosa [2] = assay: Antimicrobial activity against Pseudomonas aeruginosa isolate PA469 expressing VIM-2 beta-lactamase
Pseudomonas aeruginosa [3] = assay: Antimicrobial activity against metallo-beta-lactamase-negative Pseudomonas aeruginosa isolate PA479
Pseudomonas aeruginosa [4] = assay: Antimicrobial activity against Pseudomonas aeruginosa isolate PA481 expressing VIM-2 beta-lactamase
Pseudomonas aeruginosa [5] = assay: Antimicrobial activity against Pseudomonas aeruginosa isolate PA475 expressing VIM-2 beta-lactamase
Pseudomonas aeruginosa [6] = assay: Antimicrobial activity against metallo-beta-lactamase-negative Pseudomonas aeruginosa isolate PA483
Pseudomonas aeruginosa [7] = assay: Antimicrobial activity against Pseudomonas aeruginosa isolate PA477 expressing VIM-2 beta-lactamase
Pseudomonas aeruginosa [8] = assay: Antimicrobial activity against Pseudomonas aeruginosa isolate PA510 expressing VIM-2 beta-lactamase
Pseudomonas aeruginosa [9] = assay: Antimicrobial activity against Pseudomonas aeruginosa isolate PA462 expressing VIM-2 beta-lactamase
Pseudomonas aeruginosa [10] = assay: Antimicrobial activity against Pseudomonas aeruginosa isolate PA465 expressing VIM-2 beta-lactamase
Pseudomonas aeruginosa [11] = assay: Antimicrobial activity against Pseudomonas aeruginosa isolate PA500 expressing VIM-1 beta-lactamase
Pseudomonas aeruginosa [12] = assay: Antimicrobial activity against Pseudomonas aeruginosa isolate PA399 expressing VIM-2 beta-lactamase
Pseudomonas aeruginosa [13] = assay: Antimicrobial activity against metallo-beta-lactamase-negative Pseudomonas aeruginosa isolate PA509
Pseudomonas aeruginosa [14] = assay: Antimicrobial activity against metallo-beta-lactamase-negative Pseudomonas aeruginosa isolate PA459
Outline: (§1)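 MBL-negative clinical P. aeruginosa isolates with reduced imipenem susceptibility, collected at the study hospital, some from cystic fibrosis patients. Species identity was confirmed by automated Gram-negative identification card. MIC was read in μg/ml.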

Pseudomonas aeruginosa [15] = assay: Antimicrobial activity against metallo-beta-lactamase-negative Pseudomonas aeruginosa isolate PA494
Pseudomonas aeruginosa [16] = assay: Antimicrobial activity against metallo-beta-lactamase-negative Pseudomonas aeruginosa isolate PA507; outline: as §1
Pseudomonas aeruginosa [17] = assay: Antimicrobial activity against metallo-beta-lactamase-negative Pseudomonas aeruginosa isolate PA758 isolated from patient with cystic fibrosis; outline: as §1
Pseudomonas aeruginosa [18] = assay: Antimicrobial activity against metallo-beta-lactamase-negative Pseudomonas aeruginosa isolate PA364; outline: as §1
Pseudomonas aeruginosa [19] = assay: Antimicrobial activity against Pseudomonas aeruginosa PA386 expressing IMP-13 beta-lactamase
Outline: (§2)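 Well-characterized MBL-producing control strains from earlier studies: nine P. aeruginosa and one A. baumannii. MIC was read in μg/ml and used to set screening breakpoints for MBL producers.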

Pseudomonas aeruginosa [20] = assay: Antimicrobial activity against metallo-beta-lactamase-negative Pseudomonas aeruginosa isolate PA361; outline: as §1
Pseudomonas aeruginosa [21] = assay: Antimicrobial activity against metallo-beta-lactamase-negative Pseudomonas aeruginosa isolate PA340; outline: as §1
Pseudomonas aeruginosa [22] = assay: Antimicrobial activity against metallo-beta-lactamase-negative Pseudomonas aeruginosa isolate PA395; outline: as §1
Pseudomonas aeruginosa [23] = assay: Antimicrobial activity against metallo-beta-lactamase-negative Pseudomonas aeruginosa isolate PA352; outline: as §1
Pseudomonas aeruginosa [24] = assay: Antimicrobial activity against metallo-beta-lactamase-negative Pseudomonas aeruginosa isolate PA377; outline: as §1
Pseudomonas aeruginosa [25] = assay: Antimicrobial activity against metallo-beta-lactamase-negative Pseudomonas aeruginosa isolate PA380; outline: as §1
Pseudomonas aeruginosa [26] = assay: Antimicrobial activity against Pseudomonas aeruginosa PA554 expressing GIM-1 beta-lactamase; outline: as §2
Pseudomonas aeruginosa [27] = assay: Antimicrobial activity against Pseudomonas aeruginosa PA431 expressing IMP-1 beta-lactamase; outline: as §2
Pseudomonas aeruginosa [28] = assay: Antimicrobial activity against metallo-beta-lactamase-negative Pseudomonas aeruginosa isolate PA376
Pseudomonas aeruginosa [29] = assay: Antimicrobial activity against metallo-beta-lactamase-negative Pseudomonas aeruginosa isolate PA368; outline: as §1
Pseudomonas aeruginosa [30] = assay: Antimicrobial activity against metallo-beta-lactamase-negative Pseudomonas aeruginosa isolate PA370; outline: as §1
Pseudomonas aeruginosa [31] = assay: Antimicrobial activity against metallo-beta-lactamase-negative Pseudomonas aeruginosa isolate PA342; outline: as §1
Pseudomonas aeruginosa [32] = assay: Antimicrobial activity against metallo-beta-lactamase-negative Pseudomonas aeruginosa isolate PA349; outline: as §1
Pseudomonas aeruginosa [33] = assay: Antimicrobial activity against metallo-beta-lactamase-negative Pseudomonas aeruginosa isolate PA360; outline: as §1
Pseudomonas aeruginosa [34] = assay: Antimicrobial activity against Pseudomonas aeruginosa PA399 expressing VIM-2 beta-lactamase; outline: as §2
Pseudomonas aeruginosa [35] = assay: Antimicrobial activity against Pseudomonas aeruginosa PA553 expressing SPM-1 beta-lactamase; outline: as §2
Pseudomonas aeruginosa [36] = assay: Antimicrobial activity against Pseudomonas aeruginosa PA373 expressing VIM-2 beta-lactamase; outline: as §2
Pseudomonas aeruginosa [37] = assay: Antimicrobial activity against metallo-beta-lactamase-negative Pseudomonas aeruginosa isolate PA339; outline: as §1
Pseudomonas aeruginosa [38] = assay: Antimicrobial activity against metallo-beta-lactamase-negative Pseudomonas aeruginosa isolate PA734 isolated from patient with cystic fibrosis; outline: as §1
Pseudomonas aeruginosa [39] = assay: Antimicrobial activity against metallo-beta-lactamase-negative Pseudomonas aeruginosa isolate PA355; outline: as §1
Pseudomonas aeruginosa [40] = assay: Antimicrobial activity against metallo-beta-lactamase-negative Pseudomonas aeruginosa isolate PA382; outline: as §1
Pseudomonas aeruginosa [41] = assay: Antimicrobial activity against Pseudomonas aeruginosa PA552 expressing IMP-1 beta-lactamase; outline: as §2
Pseudomonas aeruginosa [42] = assay: Antimicrobial activity against metallo-beta-lactamase-negative Pseudomonas aeruginosa isolate PA362; outline: as §1
Pseudomonas aeruginosa [43] = assay: Antimicrobial activity against Pseudomonas aeruginosa PA430 expressing VIM-4 beta-lactamase; outline: as §2
Pseudomonas aeruginosa [44] = assay: Antimicrobial activity against metallo-beta-lactamase-negative Pseudomonas aeruginosa isolate PA350; outline: as §1
Pseudomonas aeruginosa [45] = assay: Antimicrobial activity against metallo-beta-lactamase-negative Pseudomonas aeruginosa isolate PA341; outline: as §1
Pseudomonas aeruginosa [46] = assay: Antimicrobial activity against Pseudomonas aeruginosa PA550 expressing VIM-1 beta-lactamase; outline: as §2
Acinetobacter baumannii = assay: Antimicrobial activity against Acinetobacter baumannii AB551 expressing SIM-1 beta-lactamase; outline: as §2
Pseudomonas aeruginosa [47] = assay: Antimicrobial activity against metallo-beta-lactamase-negative Pseudomonas aeruginosa isolate PA381; outline: as §1
Pseudomonas aeruginosa [48] = assay: Antimicrobial activity against metallo-beta-lactamase-negative Pseudomonas aeruginosa isolate PA736 isolated from patient with cystic fibrosis; outline: as §1
Pseudomonas aeruginosa [49] = assay: Antimicrobial activity against metallo-beta-lactamase-negative Pseudomonas aeruginosa isolate PA356; outline: as §1
Pseudomonas aeruginosa [50] = assay: Antimicrobial activity against metallo-beta-lactamase-negative Pseudomonas aeruginosa isolate PA774 isolated from patient with cystic fibrosis; outline: as §1
Pseudomonas aeruginosa [51] = assay: Antimicrobial activity against metallo-beta-lactamase-negative Pseudomonas aeruginosa isolate PA346; outline: as §1

Measured: MIC

C[C@H]1[C@H](NC(=O)/C(=N\OC(C)(C)C(=O)O)c2csc(N)n2)C(=O)N1S(=O)(=O)O [AZTREONAM]
≥ 64 µg/mL: Pseudomonas aeruginosa [8]
4 µg/mL: Pseudomonas aeruginosa [11]
8 µg/mL: Pseudomonas aeruginosa [13]
16 µg/mL: Pseudomonas aeruginosa [1] | Pseudomonas aeruginosa [2] | Pseudomonas aeruginosa [4] | Pseudomonas aeruginosa [5] | Pseudomonas aeruginosa [7] | Pseudomonas aeruginosa [9] | Pseudomonas aeruginosa [10] | Pseudomonas aeruginosa [12] | Pseudomonas aeruginosa [14] | Pseudomonas aeruginosa [15] | Pseudomonas aeruginosa [16]
64 µg/mL: Pseudomonas aeruginosa [6]
32 µg/mL: Pseudomonas aeruginosa [3]

C[C@@H](O)[C@H]1C(=O)N2C(C(=O)O)=C(S[C@@H]3CN[C@H](C(=O)N(C)C)C3)[C@H](C)[C@H]12 [MEROPENEM]
4 µg/mL: Pseudomonas aeruginosa [16]
8 µg/mL: Pseudomonas aeruginosa [1] | Pseudomonas aeruginosa [14] | Pseudomonas aeruginosa [15]
≥ 16 µg/mL: Pseudomonas aeruginosa [2] | Pseudomonas aeruginosa [3] | Pseudomonas aeruginosa [4] | Pseudomonas aeruginosa [5] | Pseudomonas aeruginosa [6] | Pseudomonas aeruginosa [7] | Pseudomonas aeruginosa [8] | Pseudomonas aeruginosa [9] | Pseudomonas aeruginosa [10] | Pseudomonas aeruginosa [11] | Pseudomonas aeruginosa [12] | Pseudomonas aeruginosa [13]

NCC[C@H](O)C(=O)N[C@@H]1C[C@H](N)[C@@H](O[C@H]2O[C@H](CN)[C@@H](O)[C@H](O)[C@H]2O)[C@H](O)[C@H]1O[C@H]1O[C@H](CO)[C@@H](O)[C@H](N)[C@H]1O [AMIKACIN]
16 µg/mL: Pseudomonas aeruginosa [16]
2 µg/mL: Pseudomonas aeruginosa [6] | Pseudomonas aeruginosa [14]
64 µg/mL: Pseudomonas aeruginosa [13]
8 µg/mL: Pseudomonas aeruginosa [2] | Pseudomonas aeruginosa [3] | Pseudomonas aeruginosa [4] | Pseudomonas aeruginosa [7] | Pseudomonas aeruginosa [10] | Pseudomonas aeruginosa [12] | Pseudomonas aeruginosa [15]
4 µg/mL: Pseudomonas aeruginosa [1] | Pseudomonas aeruginosa [5] | Pseudomonas aeruginosa [8] | Pseudomonas aeruginosa [9]
≤ 2 µg/mL: Pseudomonas aeruginosa [11]

GENTAMICIN
> 16 µg/mL: Pseudomonas aeruginosa [1] | Pseudomonas aeruginosa [2] | Pseudomonas aeruginosa [3] | Pseudomonas aeruginosa [4] | Pseudomonas aeruginosa [5] | Pseudomonas aeruginosa [7] | Pseudomonas aeruginosa [8] | Pseudomonas aeruginosa [9] | Pseudomonas aeruginosa [10] | Pseudomonas aeruginosa [11] | Pseudomonas aeruginosa [12] | Pseudomonas aeruginosa [13] | Pseudomonas aeruginosa [16]
8 µg/mL: Pseudomonas aeruginosa [15]
1 µg/mL: Pseudomonas aeruginosa [6] | Pseudomonas aeruginosa [14]

C[C@@H](O)[C@H]1C(=O)N2C(C(=O)O)=C(SCCNC=N)C[C@H]12 [IMIPENEM ANHYDROUS]
8 µg/mL: Pseudomonas aeruginosa [18] | Pseudomonas aeruginosa [3] | Pseudomonas aeruginosa [21] | Pseudomonas aeruginosa [25] | Pseudomonas aeruginosa [27] | Pseudomonas aeruginosa [33] | Pseudomonas aeruginosa [42] | Pseudomonas aeruginosa [48]
≥ 16 µg/mL: Pseudomonas aeruginosa [17] | Pseudomonas aeruginosa [19] | Pseudomonas aeruginosa [20] | Pseudomonas aeruginosa [1] | Pseudomonas aeruginosa [2] | Pseudomonas aeruginosa [22] | Pseudomonas aeruginosa [23] | Pseudomonas aeruginosa [24] | Pseudomonas aeruginosa [4] | Pseudomonas aeruginosa [26] | Pseudomonas aeruginosa [5] | Pseudomonas aeruginosa [6] | Pseudomonas aeruginosa [7] | Pseudomonas aeruginosa [28] | Pseudomonas aeruginosa [29] | Pseudomonas aeruginosa [30] | Pseudomonas aeruginosa [31] | Pseudomonas aeruginosa [32] | Pseudomonas aeruginosa [8] | Pseudomonas aeruginosa [34] | Pseudomonas aeruginosa [35] | Pseudomonas aeruginosa [9] | Pseudomonas aeruginosa [36] | Pseudomonas aeruginosa [37] | Pseudomonas aeruginosa [10] | Pseudomonas aeruginosa [38] | Pseudomonas aeruginosa [39] | Pseudomonas aeruginosa [11] | Pseudomonas aeruginosa [40] | Pseudomonas aeruginosa [41] | Pseudomonas aeruginosa [43] | Pseudomonas aeruginosa [12] | Pseudomonas aeruginosa [44] | Pseudomonas aeruginosa [13] | Pseudomonas aeruginosa [14] | Pseudomonas aeruginosa [45] | Pseudomonas aeruginosa [46] | Pseudomonas aeruginosa [15] | Acinetobacter baumannii | Pseudomonas aeruginosa [47] | Pseudomonas aeruginosa [49] | Pseudomonas aeruginosa [50] | Pseudomonas aeruginosa [51]
